Measured values taken from ChEMBL document CHEMBL1129379, “Heterocyclic ureas: inhibitors of acyl-CoA:cholesterol O-acyltransferase as hypocholesterolemic agents” (J Med Chem, 1996).

Legend:
[1] = target: T1, Sterol O-acyltransferase 1 (Rattus norvegicus) (UniProt O70536); assay: Percent change in plasma total cholesterol in an acute cholesterol-fed rat model of hypercholesterolemia, dose at 30 mg/kg; format: functional, organism-based; design: dose 30 mg/kg
T1 sequence (whole entry): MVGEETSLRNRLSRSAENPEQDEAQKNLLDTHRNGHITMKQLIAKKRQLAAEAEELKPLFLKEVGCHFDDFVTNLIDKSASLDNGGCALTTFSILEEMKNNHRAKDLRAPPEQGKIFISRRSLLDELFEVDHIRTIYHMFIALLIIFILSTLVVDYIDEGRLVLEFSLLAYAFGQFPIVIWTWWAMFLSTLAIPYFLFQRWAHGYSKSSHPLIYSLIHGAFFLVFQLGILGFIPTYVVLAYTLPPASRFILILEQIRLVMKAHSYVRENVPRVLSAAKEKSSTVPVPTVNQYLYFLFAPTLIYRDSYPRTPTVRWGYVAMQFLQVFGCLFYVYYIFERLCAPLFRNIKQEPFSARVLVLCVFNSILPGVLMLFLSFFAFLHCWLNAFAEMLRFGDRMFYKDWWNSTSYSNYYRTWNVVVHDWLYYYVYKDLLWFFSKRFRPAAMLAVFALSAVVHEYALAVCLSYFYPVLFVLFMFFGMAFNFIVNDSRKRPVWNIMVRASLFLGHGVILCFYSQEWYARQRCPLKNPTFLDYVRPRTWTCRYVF

[2] = target: T1, Sterol O-acyltransferase 1 (Rattus norvegicus); assay: Percent change in plasma total cholesterol in an acute cholesterol-fed rat model of hypercholesterolemia, dose at 3 mg/kg; format: functional, organism-based; design: dose 3 mg/kg
O-acyltransferase = O-acyltransferase (Oryctolagus cuniculus, UniProt G1SFD9); assay: (§1) Acyl coenzyme A:cholesterol acyltransferase 1 inhibition in vitro measured in rabbit intestinal microsomes; design: species or system Intestine
Rattus norvegicus [3] = assay: Percent change in plasma TC in the chronic C-fed rat model of pre-established hypercholesterolemia. dose at 30 mg/kg; format: functional
Outline: (§2)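 Chronic rat model of pre-established hypercholesterolemia: 1 week on high-cholesterol diet, then compound dosed orally once daily for 1 week. Plasma total cholesterol, HDL-C and non-HDL-C expressed as percent change versus control; p < 0.05 flagged.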

Rattus norvegicus [4] = assay: Percent change in non-HDL-C Dose at 30 mg/kg; format: functional; outline: as §2
Rattus norvegicus [5] = assay: Percent change in HDL-Cdose at 30 mg/kg; format: functional; outline: as §2
Rattus norvegicus [6] = assay: Percent change in non-HDL-C,Dose at 3 mg/kg; format: functional; outline: as §2
Rattus norvegicus [7] = assay: Percent change in HDL-C,dose at 30 mg/kg; format: functional; outline: as §2
Rattus norvegicus [8] = assay: Percent change in non-HDL-C,dose at 30 mg/kg; format: functional; outline: as §2
Canis familiaris [9] = assay: Percent change in plasma cholesterol in dog at 3 mg/kg; format: functional, Canis lupus familiaris
Outline: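 Cholesterol-fed female Beagle dogs given bulk drug in capsules before meals, daily for 1 week, at 3 mg/kg po. Plasma total cholesterol compared before and after treatment as percent change; paired two-tailed t-test, n = 6.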

Rattus norvegicus [10] = assay: Percent change in plasma TC in the chronic C-fed rat model of pre-established hypercholesterolemia. Dose at 3 mg/kg; format: functional; outline: as §2
Rattus norvegicus [11] = assay: (§3) Percent change in plasma TC in the chronic C-fed rat model of pre-established hypercholesterolemia. Dose at 30 mg/kg; format: functional; outline: as §2
Rattus norvegicus [12] = assay: Percent change in plasma TC in the chronic C-fed rat model of pre-established hypercholesterolemia. Dose at 10 mg/kg; format: functional; outline: as §2
Canis familiaris [13] = assay: mean blood drug concentration in dog, compound Dose at 3 mg/kg; format: ADME, organism-based, Canis lupus familiaris; design: dose 3 mg/kg; settings: in vivo
Outline: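 Cholesterol-fed Beagle dogs dosed at 3 mg/kg. Plasma drug measured by HPLC on a C8 column, acetonitrile/water 4:1 eluent, detection at 190 nm, with a related analog as internal standard. Quantitation limit 40 ng/mL; mean of 6 animals.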

Rattus norvegicus [14] = assay: Percent change in HDL-C,Dose at 10 mg/kg; format: functional; outline: as §2
Rattus norvegicus [15] = assay: Percent change in HDL-C,Dose at 3 mg/kg; format: functional; outline: as §2
Rattus norvegicus [16] = assay: Percent change in non-HDL-C,Dose at 10 mg/kg; format: functional; outline: as §2
Rattus norvegicus [17] = assay: Percent change in non-HDL-C, dose at 30 mg/kg; format: functional; outline: as §2
[18] = target: T1, Sterol O-acyltransferase 1 (Rattus norvegicus); assay: as §3; format: functional, organism-based; design: dose 30 mg/kg; outline: as §2
Rattus norvegicus [19] = assay: Percent change in HDL-CDose at 30 mg/kg; format: functional; outline: as §2
Rattus norvegicus [20] = assay: Percent change in HDL-C,Dose at 30 mg/kg; format: functional; outline: as §2
[21] = target: T2, Acyl-CoA:cholesterol acyltransferase (Oryctolagus cuniculus) (UniProt Q95214); assay: as §1; settings: Intestine, concentration not given here
T2 sequence (whole entry): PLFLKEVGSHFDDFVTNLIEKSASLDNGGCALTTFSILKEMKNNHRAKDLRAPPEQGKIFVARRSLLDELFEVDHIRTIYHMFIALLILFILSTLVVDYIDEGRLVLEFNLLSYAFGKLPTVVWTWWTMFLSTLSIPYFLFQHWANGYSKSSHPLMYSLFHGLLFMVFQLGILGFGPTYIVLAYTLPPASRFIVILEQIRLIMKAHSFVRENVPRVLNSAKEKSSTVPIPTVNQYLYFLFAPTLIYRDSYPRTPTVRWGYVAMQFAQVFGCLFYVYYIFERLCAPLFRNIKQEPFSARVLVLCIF
Outline: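 ACAT activity in intestinal microsomes from cholesterol-fed rabbits, measured by incubation with 14C-labeled oleoyl-CoA; IC50 is the micromolar concentration giving 50% inhibition of enzyme activity.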

Rattus norvegicus [22] = assay: Percent change in plasma TC in the chronic C-fed rat model of pre-established hypercholesterolemia, dose at 3 mg/kg; format: functional; outline: as §2
Rattus norvegicus [23] = assay: Percent change in non-HDL-C,Dose at 30 mg/kg; format: functional; outline: as §2

Delta TC [1] [%] | Delta TC [2] [%] | IC50 (O-acyltransferase) [nM] | SMILES | also measured
-57 | -45 | 210 | CCCCCCCCCCCCn1nnnc1NC(=O)Nc1c(C(C)C)cccc1C(C)C | 
-23 |  | 4700 | COC(=O)CCCCCCCCCCN1NN=C(NC(=O)Nc2c(C(C)C)cccc2C(C)C)N1 | 
-36 |  | 250 | CCCCCCCCCCCCn1ncnc1NC(=O)Nc1c(C(C)C)cccc1C(C)C | 
 |  | > 10000 | CC(C)c1cccc(C(C)C)c1NC(=O)Nc1nnn[nH]1 | 
-67 | -43 | 57 | CCCCCCCCCCCCCCCCN1NN=C(NC(=O)Nc2c(C(C)C)cccc2C(C)C)N1 | 
-26 |  | 92 | CCCCN1NN=C(NC(=O)Nc2c(C(C)C)cccc2C(C)C)N1 | 
-69 | -61 | 29 | CCCCCCCCCCc1cc(NC(=O)Nc2c(C(C)C)cccc2C(C)C)on1 | Delta TC (Rattus norvegicus [3]): -13%; Non-HDL-C (Rattus norvegicus [4]): -14%; Delta HDL-C (Rattus norvegicus [5]): -6%
-30 |  | 120 | CCCCCCCCCCCCn1cnc(NC(=O)Nc2c(C(C)C)cccc2C(C)C)n1 | 
-46 |  | 36 | CCCCCCCCCCCCCc1nnc(NC(=O)Nc2c(C(C)C)cccc2C(C)C)s1 | 
-28 |  | 32 | CC(C)c1cccc(C(C)C)c1NC(=O)Nc1nnn(CCCCCCCCCCCO)n1 | 
-29 |  | 150 | CCCCCCCCCCCc1csc(NC(=O)Nc2c(C(C)C)cccc2C(C)C)n1 | 
-70 | -63 | 9 | CCCCCCCCCCCN1NN=C(NC(=O)Nc2c(C(C)C)cccc2C(C)C)N1 | 
-53 | -28 | 37 | CC(C)c1cccc(C(C)C)c1NC(=O)Nc1nnn(CCCCCCCCCCCOC2CCCCO2)n1 (stereo not given) | 
-19 |  |  | CC(C)c1cccc(C(C)C)c1NC(=O)Nc1nn[nH]n1 | 
-28 |  |  | CCCCCCCCCCCCn1cnnc1NC(=O)Nc1c(C(C)C)cccc1C(C)C | 
-75 | -69 | 66 | CCCCCCCCCCCCN1NN=C(NC(=O)Nc2c(OC)cc(OC)cc2OC)N1 | 
-62 | -34 | 18 | CCCCCCCCCCCCCc1nnc(NC(=O)Nc2c(C(C)C)cccc2C(C)C)o1 | 
-67 | -61 | 14 | CCCCCCCCCCCCN1NN=C(NC(=O)Nc2c(C(C)C)cccc2C(C)C)N1 | Non-HDL-C (Rattus norvegicus [6]): -47%; Delta HDL-C (Rattus norvegicus [7]): 93%; Non-HDL-C (Rattus norvegicus [8]): -78%; Delta plasma cholesterol (Canis familiaris [9]): -39%; Delta TC (Rattus norvegicus [10]): -43%; Delta TC (Rattus norvegicus [11]): -69%; Delta TC (Rattus norvegicus [12]): -64%; Plasma level (Canis familiaris [13]): 29.3 ng/mL; Delta HDL-C (Rattus norvegicus [14]): 87%; Delta HDL-C (Rattus norvegicus [15]): 20%; Non-HDL-C (Rattus norvegicus [16]): -72%
-59 | -21 | 73 | CCCCCCN1NN=C(NC(=O)Nc2c(C(C)C)cccc2C(C)C)N1 | 
-65 | 1 | 31 | CCCCCCCCCN1NN=C(NC(=O)Nc2c(C(C)C)cccc2C(C)C)N1 | 
-62 | -59 | 14 | CCCCCCCCCCCCCc1cc(NC(=O)Nc2c(C(C)C)cccc2C(C)C)no1 | Delta HDL-C (Rattus norvegicus [7]): 33%; Delta TC (Rattus norvegicus [3]): -40%; Non-HDL-C (Rattus norvegicus [17]): -45%

Delta TC [1] [%] | Delta TC [2] [%] | IC50 (O-acyltransferase) [nM] | SMILES | also measured
-55 |  | 63 | CCCCCCCCCCCCc1coc(NC(=O)Nc2c(C(C)C)cccc2C(C)C)n1 | 
-39 |  | 150 | CCCCCCCCCc1nnc(NC(=O)Nc2c(C(C)C)cccc2C(C)C)s1 | 
12 |  |  | CCCCCCCCCCCCCSc1n[nH]c(NC(=O)Nc2c(C(C)C)cccc2C(C)C)n1 | 
-61 | -58 | 19 | CCCCCCCCCCCCc1cc(NC(=O)Nc2c(C(C)C)cccc2C(C)C)on1 | Delta HDL-C (Rattus norvegicus [20]): 100%; Delta TC [18]: -56%; Non-HDL-C (Rattus norvegicus [4]): -68%
-62 | -35 | 14 | CCCCCCCCCCN1NN=C(NC(=O)Nc2c(C(C)C)cccc2C(C)C)N1 | 
-61 |  | 39 | CCCCCCCCCCCc1nnc(NC(=O)Nc2c(C(C)C)cccc2C(C)C)s1 | 
-33 |  | 120 | CCCCCCCCCCc1sc(NC(=O)Nc2c(C(C)C)cccc2C(C)C)nc1C | 
12 |  | 4200 | CCCCCCCCCCCCc1n[nH]c(NC(=O)Nc2c(C(C)C)cccc2C(C)C)n1 | 
-6 |  | 1700 | CCCCCCCCCCCCC[S+]([O-])c1n[nH]c(NC(=O)Nc2c(C(C)C)cccc2C(C)C)n1 (stereo not given) | 
-11 |  | 4700 | CCCCCCCCCCCCCS(=O)(=O)c1n[nH]c(NC(=O)Nc2c(C(C)C)cccc2C(C)C)n1 | 
 |  |  | CCCCCCCCCCCCn1nnnc1NC(=O)Nc1c(OC)cc(OC)cc1OC | inhibition [21]: 28%
-65 | -22 |  | CCCCCCCCCCn1nnnc1NC(=O)Nc1c(C(C)C)cccc1C(C)C | 
-27 |  | 370 | CC(C)c1cccc(C(C)C)c1NC(=O)NC1=NN(Cc2ccccc2)NN1 | 
 |  | 35 | CCCCCCCCCCCCn1cnc(NC(=O)Nc2c(C(C)C)cccc2C(C)C)c1 | 
-67 | -67 | 9 | CCCCCCCCCCCCCN1NN=C(NC(=O)Nc2c(C(C)C)cccc2C(C)C)N1 | Delta HDL-C (Rattus norvegicus [20]): 113%; Delta TC (Rattus norvegicus [22]): -52%; Non-HDL-C (Rattus norvegicus [6]): -47%; Delta TC [18]: -66%; Delta plasma cholesterol (Canis familiaris [9]): -47%; Non-HDL-C (Rattus norvegicus [23]): -76%; Delta TC (Rattus norvegicus [12]): -64%; Plasma level (Canis familiaris [13]): 76.7 ng/mL; Delta HDL-C (Rattus norvegicus [14]): 113%; Delta HDL-C (Rattus norvegicus [15]): 21%; Non-HDL-C (Rattus norvegicus [16]): -73%
-27 |  | 63 | CC(C)=CCC/C(C)=C/Cn1nnc(NC(=O)Nc2c(C(C)C)cccc2C(C)C)n1 | 
-62 | -51 | 13 | CCCCCCCCCCCCCc1cc(NC(=O)Nc2c(C(C)C)cccc2C(C)C)on1 | Delta TC [18]: -53%; Non-HDL-C (Rattus norvegicus [4]): -65%; Delta HDL-C (Rattus norvegicus [19]): 111%
-40 |  | 150 | CCCCCCCCCCCCN1NN=C(CNC(=O)Nc2c(OC)cc(OC)cc2OC)N1 | 
-67 | -24 | 59 | CCCCCCCCN1NN=C(NC(=O)Nc2c(C(C)C)cccc2C(C)C)N1 | 
-58 | -31 | 12 | CCCCCCCCCCCCN1NN=C(CNC(=O)Nc2c(C(C)C)cccc2C(C)C)N1 | 
-21 |  | 680 | CCCCCCCCCCCCCSc1nnc(NC(=O)Nc2c(C(C)C)cccc2C(C)C)n1C(C)=O | 

SMILES | Delta TC [1] [%] | Delta TC [2] [%] | IC50 (O-acyltransferase) [nM] | also measured
CCCCCCCCCCCCCCc1cc(NC(=O)Nc2c(C(C)C)cccc2C(C)C)on1 | -64 | -44 | 28 | Delta TC [18]: -16%; Non-HDL-C (Rattus norvegicus [4]): -18%; Delta HDL-C (Rattus norvegicus [19]): 16%
